{"data": "Published values of several laboratories"}
{"SMILES": "N.N.[Cl][Pt][Cl]", "tested on": "HaCaT", "assay": "cell growth or viability, MTT", "conditions": "72 h", "endpoint": "IC50", "value": "6.3 µM"}
{"SMILES": "C#Cc1ccc(C=NNC(=O)c2ccc(COCCC)cc2)c(O)c1", "tested on": "Cryptococcus neoformans", "assay": "microbial growth, broth dilution", "conditions": "pH 7.4", "endpoint": "MIC80", "value": "0.015 µg/mL"}
{"SMILES": "CC[C@H](C)[C@@H]([C@@H](CC(=O)N1CCC[C@H]1[C@H](OC)[C@@H](C)C(=O)N[C@H](C)[C@@H](O)c1ccccc1)OC)N(C)C(=O)[C@@H](NC(=O)[C@@H](NC)C(C)C)C(C)C", "tested on": "Daudi", "assay": "cell growth or viability, CCK-8", "endpoint": "IC50", "value": "0.00185 µM"}
{"SMILES": "CC(=O)O[C@H]1C(=O)[C@@]2(C)[C@H]([C@H](OC(=O)c3ccccc3)[C@]3(O)C[C@H](OC(=O)[C@H](O)[C@@H](NC(=O)c4ccccc4)c4ccccc4)C(C)=C1C3(C)C)[C@]1(OC(C)=O)CO[C@@H]1C[C@@H]2O", "tested on": "HaCaT", "assay": "cell growth or viability, CCK-8", "conditions": "12.5 µM, 72 h", "endpoint": "inhibition", "value": "> 90%"}
{"SMILES": "C#Cc1cccc(C=NNC(=O)c2ccc(Br)c(Br)c2)c1O", "tested on": "Cryptococcus neoformans", "assay": "microbial killing", "endpoint": "MFC", "value": "0.12 µg/mL"}
{"SMILES": "O=C1CCP(=S)(c2ccccc2)CC1", "tested on": "HaCaT", "assay": "cell growth or viability, MTT", "conditions": "72 h", "endpoint": "IC50", "value": "14.2 µM"}
{"SMILES": "O=C/C=C/c1ccccc1", "tested on": "Bacillus subtilis", "assay": "microbial growth, well diffusion", "system": "MTCC121", "conditions": "1000 µg/mL, 18 h", "endpoint": "inhibition zone", "value": "8 mm"}
{"SMILES": "COc1cnc(OC)n2nc(NS(=O)(=O)c3c(OCC(F)F)cccc3C(F)(F)F)nc12", "tested on": "HaCaT", "assay": "cell growth or viability, CCK-8", "conditions": "50 µM, 72 h", "endpoint": "inhibition", "value": "0.69%"}
{"SMILES": "O=C1CCP(=[Se])(c2ccccc2)CC1", "tested on": "HaCaT", "assay": "cell growth or viability, MTT", "conditions": "72 h", "endpoint": "IC50", "value": "> 100 µM"}
{"SMILES": "C#Cc1cccc(O)c1C=NNC(=O)c1ccc(COC)cc1", "tested on": "Cryptococcus neoformans", "assay": "microbial growth, broth dilution", "conditions": "pH 7.4", "endpoint": "MIC80", "value": "0.06 µg/mL"}
{"SMILES": "N.N.[Cl][Pt][Cl]", "tested on": "OCI-LY19", "assay": "cell growth or viability, ATP luminescence", "conditions": "10 µM, 72 h", "endpoint": "inhibition", "value": "100%"}
{"SMILES": "C#Cc1ccc(C=NNC(=O)c2ccc(Br)cc2)c(O)c1", "tested on": "Cryptococcus neoformans", "assay": "microbial growth, broth dilution", "conditions": "pH 7.4", "endpoint": "MIC80", "value": "0.03 µg/mL"}
{"SMILES": "CC[C@H](C)C[C@H](C)CCCCCCCCC(=O)N[C@H]1C[C@@H](O)[C@@H](NCCN)NC(=O)[C@@H]2[C@@H](O)CCN2C(=O)[C@H]([C@H](O)CCN)NC(=O)[C@H]([C@H](O)[C@@H](O)c2ccc(O)cc2)NC(=O)[C@@H]2C[C@@H](O)CN2C(=O)[C@H]([C@@H](C)O)NC1=O", "tested on": "Nakaseomyces glabratus", "assay": "microbial killing, broth dilution", "system": "ATCC15126", "conditions": "48 h", "endpoint": "MFC", "value": "0.5 µg/mL"}
{"SMILES": "O=C1CCc2cc(-c3cccc(OC(=O)[C@H]4[C@H](c5ccccc5)[C@@H](C(=O)O)[C@H]4c4ccccc4)c3)ccc2N1", "tested on": "WI-38", "assay": "cell growth or viability, MTT", "endpoint": "IC50", "value": "77 µM"}
